# Experiments:
# [1] = biological target: T1, recombinant dg-Bcan protein (Homo sapiens, UniProt Q96GW7); test: Octet binding kinetics analysis, recombinant dg-Bcan; settings: Octet RED
# T1 sequence (Q96GW7 23-911): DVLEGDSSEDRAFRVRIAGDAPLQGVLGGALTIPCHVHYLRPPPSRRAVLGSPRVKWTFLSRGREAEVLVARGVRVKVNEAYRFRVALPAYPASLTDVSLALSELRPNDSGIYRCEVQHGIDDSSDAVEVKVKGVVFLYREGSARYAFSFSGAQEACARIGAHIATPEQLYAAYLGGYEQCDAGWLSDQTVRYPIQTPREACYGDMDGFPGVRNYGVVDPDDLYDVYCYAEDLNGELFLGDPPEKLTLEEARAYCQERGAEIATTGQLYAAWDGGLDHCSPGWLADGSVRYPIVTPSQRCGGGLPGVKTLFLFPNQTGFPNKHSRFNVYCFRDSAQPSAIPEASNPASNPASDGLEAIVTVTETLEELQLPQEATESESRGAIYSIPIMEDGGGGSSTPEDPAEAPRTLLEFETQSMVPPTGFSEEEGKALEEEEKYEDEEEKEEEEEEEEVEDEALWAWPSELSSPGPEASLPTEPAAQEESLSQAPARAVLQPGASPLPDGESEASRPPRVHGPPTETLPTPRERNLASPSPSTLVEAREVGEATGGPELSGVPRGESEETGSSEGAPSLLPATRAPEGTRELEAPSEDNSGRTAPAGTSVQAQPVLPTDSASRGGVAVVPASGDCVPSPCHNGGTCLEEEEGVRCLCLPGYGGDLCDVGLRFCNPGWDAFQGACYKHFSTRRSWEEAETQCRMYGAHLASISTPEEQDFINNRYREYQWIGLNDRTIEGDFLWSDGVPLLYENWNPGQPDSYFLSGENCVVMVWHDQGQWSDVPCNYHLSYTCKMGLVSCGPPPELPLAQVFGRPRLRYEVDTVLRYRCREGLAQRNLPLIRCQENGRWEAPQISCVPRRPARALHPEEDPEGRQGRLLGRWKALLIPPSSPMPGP
# In short: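 Binding kinetics of test peptides measured by biolayer interferometry (Octet RED384) against recombinant human brevican, deglycosylated before use and held in PBS with 0.1 mM EDTA, pH 6.8. Fully glycosylated Bcan served as a comparison protein. The run used working buffer (0.9% NaCl irrigation, 0.05% Tween) with 1000 rpm agitation at 30°C. KD and Rmax came from a one-site specific binding non-linear regression fit.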
# [2] = Solubility in aqueous solution; format: physicochemical; settings: observation
Substance,dg-Bcan protein binding [1],solubility in aqueous solution [2]
Scr-7,did not exhibit dg-Bcan protein binding,–
BTP-2,–,insoluble and precipitated in aqueous solution

# — paper PMC8114962 (Advanced therapeutics, 2021)
